Measurements taken from ChEMBL document CHEMBL1124938, “Antihypertensive dihydropyridines with 1,4,4-trisubstitution” (1990).

Experiments:
Rattus norvegicus [1] = test: Antihypertensive effects in conscious, unrestrained, spontaneously hypertensive rats after 100 mg/kg p.o. administration.; type: functional; settings: route oral
Procedure, shortened: (§1)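 SHR housed singly with free access to tap water, overnight recovery before testing. Compound suspended in 1% methylcellulose, given once ip at 30 mg/kg or by oral gavage at 100 mg/kg (n = 3); concurrent controls (n = 3) got 1 mL vehicle by same route. MAP recorded continuously 24 h; value is maximum change from concurrent control, mean ± SEM.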

Rattus norvegicus [2] = test: Total antihypertensive activity was obtained from the area between compound and control MAP (mean arterial pressure) curves, after (ip) 30 mg/kg administration in spontaneously hypertensive rats (SHR).; type: functional, Artery
Procedure, shortened: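 SHR dosed once ip at 30 mg/kg in 1% methylcellulose suspension (n = 3), with vehicle-dosed concurrent controls (n = 3). MAP recorded continuously over 24 h; time points 0, 0.25, 0.5, 1, 2, 4, 6, 12, 18 and 24 h used. Value is area between drug and control MAP curves, in mmHg × h.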

Rattus norvegicus [3] = test: Antihypertensive effects in conscious, unrestrained, spontaneously hypertensive rats after 30 mg/kg i.p. administration.; type: functional; settings: route intraperitoneal; procedure, shortened: as §1

Row | SMILES | Max change in blood pressure (Rattus norvegicus [1]) | Antihypertensive activity (Rattus norvegicus [2]) | Max change in blood pressure (Rattus norvegicus [3]) | Activity (Rattus norvegicus [2])
1 | CN(C)CC(=O)N1C=CC(c2ccccc2)(c2ccccc2)C=C1.Cl | -12 mmHg | 362 mmHg·h | -29 mmHg | –
2 | CC1(C)C=CN(/C(=N/c2ccccc2)N2CCCC2)C=C1.O=C(O)/C=C\C(=O)O | 19 mmHg | – | 27 mmHg | –
3 | CN(C)CC(=O)N1C=CC(C)(C)C=C1.O=C(O)/C=C\C(=O)O | -39 mmHg | – | -52 mmHg | 132 mmHg·h
4 | CC1(C)C=CN(C(=O)Nc2ccccc2)C=C1 | -15 mmHg | – | -24 mmHg | –
5 | CN(C)CCN1C=CC(c2ccccc2)(c2ccccc2)C=C1 | -14 mmHg | – | -30 mmHg | –
6 | COc1ccc(CC(=O)N2C=CC(C)(C)C=C2)cc1OC | 23 mmHg | – | -21 mmHg | –
7 | COC(=O)CCCN1C=CC(c2ccc(OC)cc2)(c2ccc(OC)cc2)C=C1 | -21 mmHg | – | 11 mmHg | –
8 | COC(=O)CCN1C=CC(C)(C)C=C1 | -19 mmHg | – | -71 mmHg | 1360 mmHg·h
9 | COC(=O)CCCN1C=CC(C)(C)C=C1 | -45 mmHg | – | -42 mmHg | 696 mmHg·h
10 | CN(C)CCN1C=CC(C)(C)C=C1 | -10 mmHg | 281 mmHg·h | -32 mmHg | –
11 | COc1ccc(CCN2C=CC(c3ccccc3)(c3ccccc3)C=C2)cc1OC | -7 mmHg | – | -7 mmHg | –
12 | CNC(=O)N1C=CC(C)(C)C=C1 | -41 mmHg | – | -34 mmHg | –
13 | COC(=O)CCCCN1C=CC(C)(C)C=C1 | -11 mmHg | – | -58 mmHg | 943 mmHg·h
14 | CNC(=O)N1C=CC(c2ccccc2)(c2ccccc2)C=C1 | -11 mmHg | – | 17 mmHg | –
15 | CC1(C)C=CN(C(=O)c2ccccc2)C=C1 | -27 mmHg | 210 mmHg·h | -21 mmHg | –
16 | CC1(C)C=CN(C(=O)c2ccc[nH]2)C=C1 | -7 mmHg | – | 6 mmHg | –
17 | O=C(c1ccccc1)N1C=CC(c2ccccc2)(c2ccccc2)C=C1 | 12 mmHg | – | 11 mmHg | –
18 | Cc1csc(N2C=CC(C)(C)C=C2)n1 | -21 mmHg | – | 14 mmHg | –
19 | CC1(C)C=CN(C(=O)c2cccnc2)C=C1 | -26 mmHg | 291 mmHg·h | -19 mmHg | –
20 | CC1(C)C=CN(C(=O)C(c2ccccc2)c2ccccc2)C=C1 | -6 mmHg | – | -9 mmHg | –
21 | COC(=O)C1=C(C)NC(C)=C(C(=O)OC)C1c1ccccc1[N+](=O)[O-] [NIFEDIPINE] | -68 mmHg | – | -71 mmHg | –
